# Source: ChEMBL document CHEMBL1126717 (J Med Chem, 1993)
# Columns and labels:
# Format in all cases: cell-based
# [1] = molecular target: T1, Polyunsaturated fatty acid 5-lipoxygenase (Rattus norvegicus) (UniProt P12527); assay: Inhibition of LTB4 in whole cell 5-lipoxygenase assay in an intact rat basophilic leukemia (RBL-1) cell line at 16 uM
# T1 sequence (whole entry): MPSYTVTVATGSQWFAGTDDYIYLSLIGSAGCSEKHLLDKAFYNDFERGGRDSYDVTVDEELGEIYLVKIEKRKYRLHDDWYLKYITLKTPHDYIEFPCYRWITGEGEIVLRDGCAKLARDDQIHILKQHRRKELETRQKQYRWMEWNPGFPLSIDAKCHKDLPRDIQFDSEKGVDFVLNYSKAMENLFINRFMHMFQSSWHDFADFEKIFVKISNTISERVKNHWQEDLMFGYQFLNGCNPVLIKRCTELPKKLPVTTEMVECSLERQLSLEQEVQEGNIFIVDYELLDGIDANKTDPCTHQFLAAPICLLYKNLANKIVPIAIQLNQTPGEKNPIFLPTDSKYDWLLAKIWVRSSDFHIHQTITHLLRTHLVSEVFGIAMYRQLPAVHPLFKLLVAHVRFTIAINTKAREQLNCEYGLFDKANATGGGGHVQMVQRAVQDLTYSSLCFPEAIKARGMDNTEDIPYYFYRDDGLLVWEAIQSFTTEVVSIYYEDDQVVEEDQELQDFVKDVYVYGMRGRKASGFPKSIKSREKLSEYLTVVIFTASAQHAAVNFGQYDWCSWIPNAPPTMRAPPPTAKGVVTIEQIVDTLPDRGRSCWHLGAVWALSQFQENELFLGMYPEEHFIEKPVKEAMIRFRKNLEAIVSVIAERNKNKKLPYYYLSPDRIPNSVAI
# Summary of the method: (§1)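 RBL-1 cells grown at 37 °C in suspension in MEM with 12% FBS under 5% CO₂. Washed in cold PBS pH 7.4 and resuspended at 2 × 10⁶ cells/mL in PBS with 1.0 mM calcium. Preincubated with test agent in 1% DMSO for 10 min at room temperature, then stimulated with A23187 (5 μM) for 7 min at 37 °C. LTB₄ in the supernatant measured by RIA. Percent inhibition taken against vehicle; IC₅₀ by linear regression on log concentration.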
# [2] = molecular target: T2, Cyclooxygenase (Rattus norvegicus) (UniProt P35355+Q63921); assay: Inhibition of PGF2-alpha formation in Prostaglandin G/H synthase assay in an intact rat basophilic leukemia (RBL-1) cell line at 16 uM
# Summary of the method: (§2)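 RBL-1 suspension cultures (MEM, 12% FBS, 37 °C, 5% CO₂) were washed in PBS and held at 2 × 10⁶ cells/mL in PBS containing 1.0 mM Ca. Cells were exposed to compound in 1% DMSO for 10 min at room temperature, then to 5 μM A23187 for 7 min at 37 °C, and chilled on ice to stop. PGF₂α in the supernatant was measured by RIA. Percent inhibition was calculated relative to vehicle-treated cells.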
# Cyclooxygenase = molecular target: T3, Cyclooxygenase (Rattus norvegicus, UniProt P35355+Q63921); assay: Inhibition of Prostaglandin G/H synthase mediated PGF2-alpha formation in rat basophilic leukemia (RBL-1) cells
# T3 sequence (P35355 whole entry): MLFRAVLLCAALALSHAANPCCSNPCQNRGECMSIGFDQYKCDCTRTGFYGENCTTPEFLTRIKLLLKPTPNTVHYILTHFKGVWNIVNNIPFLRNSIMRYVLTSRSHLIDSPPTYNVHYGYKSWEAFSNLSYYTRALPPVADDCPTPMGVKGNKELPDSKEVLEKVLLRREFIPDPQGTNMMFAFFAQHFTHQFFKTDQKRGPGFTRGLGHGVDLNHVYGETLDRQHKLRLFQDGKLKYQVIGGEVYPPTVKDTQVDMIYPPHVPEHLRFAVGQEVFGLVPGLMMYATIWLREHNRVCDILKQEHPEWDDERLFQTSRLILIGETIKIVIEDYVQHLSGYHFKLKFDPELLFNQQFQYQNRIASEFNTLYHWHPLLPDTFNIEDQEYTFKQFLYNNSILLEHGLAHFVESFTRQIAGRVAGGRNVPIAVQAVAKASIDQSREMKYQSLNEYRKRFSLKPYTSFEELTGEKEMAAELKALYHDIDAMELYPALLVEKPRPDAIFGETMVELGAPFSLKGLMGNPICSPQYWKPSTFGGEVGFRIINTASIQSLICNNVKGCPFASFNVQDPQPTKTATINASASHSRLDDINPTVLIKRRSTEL
# T3 sequence (Q63921 whole entry): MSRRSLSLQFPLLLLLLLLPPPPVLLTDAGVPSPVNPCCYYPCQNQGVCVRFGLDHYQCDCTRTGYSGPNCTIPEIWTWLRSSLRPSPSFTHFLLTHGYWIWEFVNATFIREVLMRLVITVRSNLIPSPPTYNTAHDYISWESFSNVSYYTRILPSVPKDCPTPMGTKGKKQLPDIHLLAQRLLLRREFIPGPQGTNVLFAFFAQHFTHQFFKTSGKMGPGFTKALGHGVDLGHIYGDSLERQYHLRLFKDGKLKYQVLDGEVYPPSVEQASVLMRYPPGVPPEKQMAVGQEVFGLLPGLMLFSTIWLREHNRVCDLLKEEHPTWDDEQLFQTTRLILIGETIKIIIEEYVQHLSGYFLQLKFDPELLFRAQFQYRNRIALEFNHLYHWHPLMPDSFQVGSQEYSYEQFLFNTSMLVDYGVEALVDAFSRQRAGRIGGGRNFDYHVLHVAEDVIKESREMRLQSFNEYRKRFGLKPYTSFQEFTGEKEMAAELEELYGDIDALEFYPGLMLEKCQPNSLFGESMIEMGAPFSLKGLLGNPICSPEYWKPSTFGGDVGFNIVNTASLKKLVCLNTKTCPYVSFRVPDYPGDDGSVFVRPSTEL
# [3] = molecular target: T4, Polyunsaturated fatty acid 5-lipoxygenase (Rattus norvegicus, UniProt P12527); assay: Inhibition 5-lipoxygenase mediated LTB4 formation in rat basophilic leukemia (RBL-1) cells
# T4 sequence (P12527 whole entry): T1 sequence (whole entry)
# Summary of the method: as §1, with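 “Washed” for “RBL-1 cells grown at 37 °C in suspension in MEM with 12% FBS under 5% CO₂. Washed”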
# [4] = molecular target: T1, Polyunsaturated fatty acid 5-lipoxygenase (Rattus norvegicus); assay: Inhibition of LTB4 in whole cell 5-lipoxygenase assay in an intact rat basophilic leukemia (RBL-1) cell line; summary of the method: as §1
# [5] = molecular target: T1, Polyunsaturated fatty acid 5-lipoxygenase (Rattus norvegicus); assay: Inhibition of LTB4 in whole cell 5-lipoxygenase assay in an intact rat basophilic leukemia (RBL-1) cell line at 10 uM; summary of the method: as §1
# [6] = molecular target: T2, Cyclooxygenase (Rattus norvegicus); assay: Inhibition of PGF2-alpha formation in Prostaglandin G/H synthase assay in an intact rat basophilic leukemia (RBL-1) cell line at 10 uM; summary of the method: as §2
structure (smiles),measurement,setting,value
Cc1ccc(Cl)c(Nc2ccccc2-c2n[nH]c(S)n2)c1Cl,inhibition,[1],< 40%
same,inhibition,[2],< 40%
Cc1ccc(Cl)c(Nc2ccccc2-c2nnc(O)n2C)c1Cl,inhibition,[1],< 40%
same,inhibition,[2],< 40%
Nc1nnc(-c2ccccc2Nc2cccc(C(F)(F)F)c2)s1,IC50,Cyclooxygenase,11 µM
N#CNc1nnc(-c2ccccc2Nc2cccc(C(F)(F)F)c2)o1,IC50,Cyclooxygenase,1 µM
Cc1ccc(Cl)c(Nc2ccccc2-c2nnc(NC#N)s2)c1Cl,IC50,[3],0.29 µM
same,IC50,Cyclooxygenase,1.9 µM
Oc1nnc(-c2ccccc2Nc2cccc(C(F)(F)F)c2)s1,IC50,[4],7.4 µM
Cn1c(O)nnc1-c1ccccc1Nc1cccc(C(F)(F)F)c1,inhibition,[1],< 40%
same,inhibition,[2],< 40%
Cc1ccc(Cl)c(Nc2ccccc2-c2nnc(N)s2)c1Cl,IC50,[3],0.69 µM
same,IC50,Cyclooxygenase,6.1 µM
Cn1c(S)nnc1-c1ccccc1Nc1cccc(C(F)(F)F)c1,IC50,[3],12 µM
same,IC50,Cyclooxygenase,30 µM
Nc1nnc(-c2ccccc2Nc2cccc(C(F)(F)F)c2)o1,IC50,Cyclooxygenase,7.1 µM
Cc1ccc(Cl)c(Nc2ccccc2-c2nnc(N)o2)c1Cl,inhibition,[5],45%
same,inhibition,[6],< 40%
Cc1ccc(Cl)c(Nc2ccccc2-c2nnc(S)n2C)c1Cl,inhibition,[1],86%
same,inhibition,[2],< 40%
N#CNc1nnc(-c2ccccc2Nc2cccc(C(F)(F)F)c2)s1,IC50,[3],1.7 µM
same,IC50,Cyclooxygenase,2.6 µM
Cc1ccc(Cl)c(Nc2ccccc2-c2nnc(S)s2)c1Cl,IC50,Cyclooxygenase,1.7 µM
Cc1ccc(Cl)c(Nc2ccccc2-c2nnc(NC#N)o2)c1Cl,IC50,Cyclooxygenase,0.25 µM
FC(F)(F)c1cccc(Nc2ccccc2-c2n[nH]c(S)n2)c1,inhibition,[1],< 40%
Oc1n[nH]c(-c2ccccc2Nc2cccc(C(F)(F)F)c2)n1,inhibition,[5],< 40%
same,inhibition,[6],< 40%
